From ChEMBL document CHEMBL1125226, “Antineoplastic activity of didemnin congeners: nordidemnin and modified chain analogues” (1991)
In brackets after ≈: the same amount, converted by molar mass.

What was measured:
[1] = test system: L1210; assay: In vitro cytostatic activity determined on L1210 leukemia cells at 24 hours.; type: functional; conditions: Mus musculus, L1210, 24 h; read-out: ID50 (the source's name)
Procedure, shortened: (§1)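 Log-phase L1210 cells were seeded at 0.8 × 10⁵ cells/mL in RPMI 1640 with 20% heat-inactivated horse serum, 2 mmol/L L-glutamine, streptomycin and penicillin. Drugs in ethanol (0.5% final) were tested at several concentrations.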

[2] = test system: L1210; assay: In vitro cytostatic activity determined on L1210 leukemia cells at 48 hours.; type: functional; conditions: Mus musculus, L1210, 48 h; read-out: ID50 (the source's name); procedure, shortened: as §1
[3] = test system: P388; assay: Antitumor activity against P388 Leukemia from CDF1 female mice as Median survival time of treated mice at a dose of 0.12 mg/kg/day; type: functional, Mus musculus
Procedure, shortened: (§2)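 CDF1 female mice (BALB/c ♀ × DBA/2 ♂) given 10⁶ P388 cells ip on day 0. Drug in 2% methanol given ip on days 1, 5 and 9, 10 mice per group and more controls. Toxicity is survivors on day 5, with weight change between days 1 and 5. Mortality followed 30 days. T/C% is treated over control median survival (NCI method), significant at ≥125%.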

[4] = test system: P388; assay: Antitumor activity against P388 Leukemia from CDF1 female mice as Median survival time of treated mice at a dose of 0.75 mg/kg/day; type: functional, Mus musculus; procedure, shortened: as §2
[5] = test system: P388; assay: Antitumor activity against P388 Leukemia from CDF1 female mice as average weight change of animals between day 1 and day 5 after tumor implementation at a dose of 0.12 mg/kg/day; type: functional, Mus musculus
Procedure, shortened: (§3)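 P388 leukemia: CDF1 female mice were inoculated ip with 10⁶ cells on day 0. Treatment in 2% methanol was given ip on days 1, 5 and 9, with 10 mice per group and a larger control group. Body weight was recorded on days 1 and 5 post-implant, and the average change was reported.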

[6] = test system: P388; assay: Antitumor activity against P388 Leukemia from CDF1 female mice as average weight change of animals between day 1 and day 5 after tumor implementation at a dose of 0.75 mg/kg/day; type: functional, Mus musculus; procedure, shortened: as §3
[7] = test system: P388; assay: Antitumor activity against P388 Leukemia from CDF1 female mice (T/C) as median survival time of treated mice (T) over that of control mice (C) at a dose of 0.75 mg/kg/day; type: functional, Mus musculus; procedure, shortened: as §2
[8] = test system: P388; assay: Antitumor activity against P388 Leukemia from CDF1 female mice (T/C) as median survival time of treated mice (T) over that of control mice (C) at a dose of 0.12 mg/kg/day; type: functional, Mus musculus; procedure, shortened: as §2
[9] = test system: P388; assay: Antitumor activity against P388 Leukemia from CDF1 female mice as the number of survivors on day 5 at a dose of 0.75 mg/kg/day; type: functional, Mus musculus; procedure, shortened: as §2

SMILES | IC50 [1] | IC50 [2] | median survival time, days [3] | median survival time, days [4] | Body weight change [5] | Body weight change [6] | T/C [7] | T/C [8] | Toxicity [9]
COc1ccc(C[C@H]2C(=O)O[C@H](C)[C@H](NC(=O)[C@@H](CC(C)C)N(C)C(=O)C3CCCN3C(=O)[C@H](O)c3ccccc3)C(=O)NC(C(C)C)[C@H](O)CC(=O)O[C@@H](C(C)C)C(=O)[C@H](C)C(=O)N[C@@H](CC(C)C)C(=O)N3CCC[C@H]3C(=O)N2C)cc1 (some centres not stated) | 2 ng/mL (≈ 1.72 nM) | 1.3 ng/mL (≈ 1.12 nM) | 16 | 19 | 0.2 g | -1.5 g | 159% | 134% | 1
COc1ccc(C[C@H]2C(=O)O[C@H](C)C(NC(=O)[C@H](CC(C)C)N(C)C(=O)C3CCCN3C(=O)[C@@H](C)O)C(=O)NC(C(C)C)[C@H](O)CC(=O)O[C@@H](C(C)C)C(=O)[C@H](C)C(=O)N[C@@H](CC(C)C)C(=O)N3CCC[C@H]3C(=O)N2C)cc1 (some centres not stated) | 1260 ng/mL (≈ 1150 nM) | 589 ng/mL (≈ 536 nM) | – | – | – | – | – | – | –
CCCCCCCCCCCCCCCC(=O)N1CCCC1C(=O)N(C)[C@H](CC(C)C)C(=O)N[C@@H]1C(=O)NC(C(C)C)[C@H](O)CC(=O)O[C@@H](C(C)C)C(=O)[C@H](C)C(=O)N[C@@H](CC(C)C)C(=O)N2CCC[C@H]2C(=O)N(C)[C@@H](Cc2ccc(OC)cc2)C(=O)O[C@@H]1C (some centres not stated) | > 1000 ng/mL | > 1000 ng/mL | – | – | – | – | – | – | –
COc1ccc(C[C@H]2C(=O)O[C@H](C)[C@H](NC(=O)[C@@H](CC(C)C)N(C)C(=O)C3CCCN3C(=O)CCc3ccc(O)cc3)C(=O)NC(C(C)C)[C@H](O)CC(=O)O[C@@H](C(C)C)C(=O)[C@H](C)C(=O)N[C@@H](CC(C)C)C(=O)N3CCC[C@H]3C(=O)N2C)cc1 (some centres not stated) | 4.8 ng/mL (≈ 4.09 nM) | 1.5 ng/mL (≈ 1.28 nM) | 14.7 | 18.7 | 0.2 g | -1.1 g | 157% | 123% | 1
